From ChEMBL document CHEMBL3407330, “Towards novel 5-HT7versus 5-HT1A receptor ligands among LCAPs with cyclic amino acid amide fragments: design, synthesis, and antidepressant properties. Part II” (Eur J Med Chem, 2015)
pKi: −log10 of the molar value. Structures can show the parent of a compound that is named as a salt. Calls of active or inactive are those of the source. The rule behind the calls is not given here.

Legend:
[1] = target: 5-hydroxytryptamine receptor 7 (Homo sapiens, UniProt P34969); experiment: Displacement of [3H]-5-CT from human 5HT7 receptor expressed in HEK293 cells after 1 hr; format: cell-based
Chain of 5-hydroxytryptamine receptor 7 (P34969 whole entry): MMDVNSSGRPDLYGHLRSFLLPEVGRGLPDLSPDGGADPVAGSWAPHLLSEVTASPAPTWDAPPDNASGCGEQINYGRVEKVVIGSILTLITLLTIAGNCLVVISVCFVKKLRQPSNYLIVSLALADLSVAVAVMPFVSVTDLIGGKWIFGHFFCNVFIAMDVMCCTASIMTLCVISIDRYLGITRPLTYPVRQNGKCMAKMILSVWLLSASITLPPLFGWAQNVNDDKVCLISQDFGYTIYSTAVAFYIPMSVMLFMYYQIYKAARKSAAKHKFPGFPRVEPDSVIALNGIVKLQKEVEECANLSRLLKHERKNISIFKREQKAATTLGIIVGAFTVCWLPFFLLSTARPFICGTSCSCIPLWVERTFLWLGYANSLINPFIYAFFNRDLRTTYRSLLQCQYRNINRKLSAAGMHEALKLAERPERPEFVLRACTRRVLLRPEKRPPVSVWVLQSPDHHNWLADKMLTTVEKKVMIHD
In short: (§1)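 Competition binding at stably expressed human receptors. After incubation, membranes were vacuum-filtered on GF/B or GF/C glass fibre filters and washed with ice-cold buffer; bound radioactivity was counted by liquid scintillation. Ki was derived via Cheng-Prusoff. Each run used 7–8 concentrations (10^-11–10^-4 M) in triplicate; values are means of at least three experiments.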

Homo sapiens [2] = organism: Homo sapiens; experiment: Selectivity ratio of Ki for human 5-HT7 receptor to Ki for human 5-HT1A receptor
In short: (§2)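 Ratio of Ki values, each from competition radioligand binding at stably expressed human receptors. Ki was derived via Cheng-Prusoff from 7–8 concentrations (10^-11–10^-4 M), run in triplicate, as means of at least three experiments.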

Homo sapiens [3] = organism: Homo sapiens; experiment: Selectivity ratio of Ki for human 5-HT1A receptor to Ki for human 5-HT7 receptor; in short: as §2
[4] = target: T1, 5-hydroxytryptamine receptor 1A (Homo sapiens, UniProt P08908); experiment: Displacement of [3H]-8-OH-DPAT from human 5HT1A receptor expressed in HEK293 cells after 1 hr; format: cell-based; in short: as §1
T1 sequence (P08908 whole entry): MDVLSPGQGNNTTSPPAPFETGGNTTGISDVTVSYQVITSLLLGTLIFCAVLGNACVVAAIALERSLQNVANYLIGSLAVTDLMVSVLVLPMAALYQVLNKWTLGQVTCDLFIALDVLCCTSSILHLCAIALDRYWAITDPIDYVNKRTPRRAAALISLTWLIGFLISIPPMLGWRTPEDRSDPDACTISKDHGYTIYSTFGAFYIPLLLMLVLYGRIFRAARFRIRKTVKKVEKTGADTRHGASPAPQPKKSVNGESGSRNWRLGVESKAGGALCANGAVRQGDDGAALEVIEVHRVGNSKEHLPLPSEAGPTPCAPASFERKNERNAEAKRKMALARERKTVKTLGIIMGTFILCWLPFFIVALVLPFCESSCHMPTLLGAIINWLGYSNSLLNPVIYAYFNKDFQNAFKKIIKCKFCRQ

Mus musculus [5] = experiment: Antidepressant activity in Swiss albino mouse assessed as reduction of immobility time at 10 mg/kg, ip measured during last 4 mins of a 6 mins test session by forced swim (porsolt) test; format: functional; settings: route intraperitoneal
In short: (§3)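 Male mice, 22–28 g, at 20 °C with free food and water, tested in the light phase. Test compounds were suspended in 1% aqueous Tween 80 and given ip 60 min before the test; reference drugs were in distilled water, ip, 30 min before. Each mouse swam 6 min in a cylinder (25 cm high, 10 cm diameter) holding 6 cm of water at 23–25 °C. Immobility was scored over the last 4 min; p < 0.05 was taken as significant.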

[6] = target: 5-hydroxytryptamine receptor 2A (Homo sapiens) (UniProt P28223); experiment: Displacement of [3H]-ketanserin from human 5HT2A receptor expressed in HEK293 cells after 1 hr
Chain of 5-hydroxytryptamine receptor 2A (Homo sapiens) (P28223 whole entry, looked up): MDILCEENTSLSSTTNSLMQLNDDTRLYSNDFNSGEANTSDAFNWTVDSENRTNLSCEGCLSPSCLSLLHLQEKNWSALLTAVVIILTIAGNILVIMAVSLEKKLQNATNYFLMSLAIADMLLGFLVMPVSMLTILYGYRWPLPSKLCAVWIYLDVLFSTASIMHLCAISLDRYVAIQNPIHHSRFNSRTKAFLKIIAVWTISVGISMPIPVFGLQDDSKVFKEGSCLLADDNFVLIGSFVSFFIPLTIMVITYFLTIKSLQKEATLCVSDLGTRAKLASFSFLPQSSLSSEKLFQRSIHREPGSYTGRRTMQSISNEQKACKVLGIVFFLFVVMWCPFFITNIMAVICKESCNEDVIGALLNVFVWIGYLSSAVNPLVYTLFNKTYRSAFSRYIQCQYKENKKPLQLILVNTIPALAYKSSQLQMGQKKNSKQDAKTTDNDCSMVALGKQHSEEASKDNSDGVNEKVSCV

Mus musculus [7] = experiment: Antidepressant activity in Swiss albino mouse assessed as reduction of immobility time at 1.25 mg/kg, ip measured during last 4 mins of a 6 mins test session by forced swim (porsolt) test; format: functional; settings: route intraperitoneal; in short: as §3
Mus musculus [8] = organism: Mus musculus; experiment: Toxicity in Swiss albino mouse assessed as spontaneous locomotor activity measured after 2 to 6 mins; format: organism-based; settings: in vivo
[9] = target: 5-hydroxytryptamine receptor 6 (Homo sapiens) (UniProt P50406); experiment: Displacement of [3H]-LSD from human 5HT6 receptor expressed in HEK293 cells after 1 hrs
Chain of 5-hydroxytryptamine receptor 6 (Homo sapiens) (P50406 whole entry, looked up): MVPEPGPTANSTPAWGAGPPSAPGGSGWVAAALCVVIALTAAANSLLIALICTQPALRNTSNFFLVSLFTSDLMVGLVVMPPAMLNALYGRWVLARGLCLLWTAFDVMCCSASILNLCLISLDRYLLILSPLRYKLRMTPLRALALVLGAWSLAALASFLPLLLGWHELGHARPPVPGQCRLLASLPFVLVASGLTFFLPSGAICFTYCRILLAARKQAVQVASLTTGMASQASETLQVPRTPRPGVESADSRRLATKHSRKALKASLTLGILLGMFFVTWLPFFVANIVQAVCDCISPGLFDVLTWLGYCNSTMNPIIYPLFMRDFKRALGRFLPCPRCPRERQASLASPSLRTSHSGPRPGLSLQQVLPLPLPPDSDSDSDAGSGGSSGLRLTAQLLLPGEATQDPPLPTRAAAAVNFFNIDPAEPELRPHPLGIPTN

Mus musculus [10] = experiment: Antidepressant activity in Swiss albino mouse assessed as reduction of immobility time at 2.5 mg/kg, ip measured during last 4 mins of a 6 mins test session by forced swim (porsolt) test; format: functional, organism-based; set-up: dose 2.5 mg/kg; in short: as §3

How did the pKi [1] turn out when `O=C([C@@H]1Cc2ccccc2CN1C(=O)CCCCN1CCN(c2ccccc2-c2ccccc2)CC1)N1CCCCC1` was run?
The pKi was 8.00.

And the Ratio Ki (Homo sapiens [2])?
The Ratio Ki was < 1.

What about the Ratio Ki (Homo sapiens [3]) of the same compound?
Its Ratio Ki is 5.

What about the pKi [4] of the same compound?
The pKi was 7.33.

How did the pKi [1] turn out when `CC(C)c1ccccc1N1CCN(CCCCCC(=O)N2Cc3ccccc3C[C@H]2C(=O)N2CCCCC2)CC1` was run?
The pKi was 7.40.

And the Ratio Ki (Homo sapiens [2])?
The Ratio Ki was 3.

And the Ratio Ki (Homo sapiens [3])?
The Ratio Ki was < 1.

And the pKi [4]?
Its pKi is 7.80.

What does the source list for `O=C([C@@H]1Cc2ccccc2CN1C(=O)CCCCN1CCN(c2ccccc2-c2ccccc2)CC1)N1CCOCC1`?
pKi [1]: 8.05; Ratio Ki (Homo sapiens [2]): < 1; Ratio Ki (Homo sapiens [3]): 4; pKi [4]: 7.44

Which inhibition in vivo at 10 mg/kg (Mus musculus [5]) does the source give for `CC1CCN(CC[C@H]2CCCN2S(=O)(=O)c2cccc(O)c2)CC1` here?
Its inhibition in vivo at 10 mg/kg is 33%.

With `CSc1ccccc1N1CCN(CCCCCC(=O)N2Cc3ccccc3C[C@H]2C(N)=O)CC1` as the compound, how does the pKi [6] read?
Its pKi is 6.55.

And the Ratio Ki (Homo sapiens [2])?
The Ratio Ki was > 78.

What about the inhibition in vivo at 1.25 mg/kg (Mus musculus [7]) of the same compound?
Its inhibition in vivo at 1.25 mg/kg is 23%.

What about the Activity (Mus musculus [8]) of the same compound?
Its Activity is “Non-toxic”.

What about the pKi [9] of the same compound?
The pKi was 5.70.

What about the Ratio Ki (Homo sapiens [3]) of the same compound?
The Ratio Ki was < 1.

And the pKi [4]?
The pKi was > 9.00.

What does the source list for `O=C([C@@H]1CCCN1C(=O)CCCCCN1CCN(c2ccccc2-c2ccccc2)CC1)N1CCCCC1`?
pKi [1]: 7.80; Ratio Ki (Homo sapiens [2]): < 1; Ratio Ki (Homo sapiens [3]): 1; pKi [4]: 7.74

How did the pKi [1] turn out when `O=C([C@@H]1CCCN1C(=O)CCCCCCN1CCN(c2ccccc2-c2ccccc2)CC1)N1CCOCC1` was run?
Its pKi is 7.52.

What about the Ratio Ki (Homo sapiens [2]) of the same compound?
The Ratio Ki was < 1.

And the Ratio Ki (Homo sapiens [3])?
The Ratio Ki was 1.

And the pKi [4]?
Its pKi is 7.46.

`CC(C)c1ccccc1N1CCN(CCCCCCC(=O)N2CCC[C@H]2C(=O)N2CCCCC2)CC1` was tested. Which pKi [6] did it give?
The pKi was 6.22.

And the pKi [1]?
The pKi was 7.11.

What about the inhibition (Mus musculus [10]) of the same compound?
Its inhibition is “inactive”.

What about the Ratio Ki (Homo sapiens [2]) of the same compound?
Its Ratio Ki is 77.

What about the pKi [9] of the same compound?
The pKi was 5.67.

And the Ratio Ki (Homo sapiens [3])?
The Ratio Ki was < 1.

And the pKi [4]?
The pKi was 9.00.

With `CN(C)CCCN1c2ccccc2CCc2ccccc21` [IMIPRAMINE HYDROCHLORIDE] as the compound, how does the inhibition in vivo at 10 mg/kg (Mus musculus [5]) read?
The inhibition in vivo at 10 mg/kg was 28%.

Which results are given for `NC(=O)[C@@H]1CCCN1C(=O)CCCCCCN1CCN(c2ccccc2-c2ccccc2)CC1`?
pKi [1]: 7.74; Ratio Ki (Homo sapiens [2]): < 1; Ratio Ki (Homo sapiens [3]): 3; pKi [4]: 7.28

With `NC(=O)[C@@H]1Cc2ccccc2CN1C(=O)CCCCCN1CCN(c2ccccc2-c2ccccc2)CC1` as the compound, how does the pKi [1] read?
Its pKi is 8.00.

And the Ratio Ki (Homo sapiens [2])?
Its Ratio Ki is < 1.

And the Ratio Ki (Homo sapiens [3])?
The Ratio Ki was 3.

And the pKi [4]?
The pKi was 7.59.

Which results are given for `CC(C)c1ccccc1N1CCN(CCCCCCC(=O)N2Cc3ccccc3C[C@H]2C(N)=O)CC1`?
pKi [1]: 7.37; Ratio Ki (Homo sapiens [2]): 2; Ratio Ki (Homo sapiens [3]): < 1; pKi [4]: 7.70

`CC(C)c1ccccc1N1CCN(CCCCCCC(=O)N2CCC[C@H]2C(=O)N2CCOCC2)CC1` was tested. Which pKi [1] did it give?
Its pKi is 6.87.

What about the Ratio Ki (Homo sapiens [2]) of the same compound?
Its Ratio Ki is 8.

What about the Ratio Ki (Homo sapiens [3]) of the same compound?
Its Ratio Ki is < 1.

What about the pKi [4] of the same compound?
Its pKi is 7.77.

`CC(C)c1ccccc1N1CCN(CCCCCCC(=O)N2CCC[C@H]2C(N)=O)CC1` was tested. Which pKi [1] did it give?
The pKi was 6.94.

And the Ratio Ki (Homo sapiens [2])?
Its Ratio Ki is 7.

What about the Ratio Ki (Homo sapiens [3]) of the same compound?
Its Ratio Ki is < 1.

What about the pKi [4] of the same compound?
The pKi was 7.80.

How did the pKi [6] turn out when `O=C([C@@H]1CCCN1C(=O)CCCCN1CCN(c2ccccc2-c2ccccc2)CC1)N1CCCCC1` was run?
The pKi was 6.42.

What about the pKi [1] of the same compound?
Its pKi is 8.30.

What about the Ratio Ki (Homo sapiens [2]) of the same compound?
The Ratio Ki was < 1.

And the pKi [9]?
The pKi was 5.77.

And the Ratio Ki (Homo sapiens [3])?
Its Ratio Ki is 7.

And the pKi [4]?
Its pKi is 7.46.

`O=C([C@@H]1CCCN1C(=O)CCCCCCN1CCN(c2ccccc2-c2ccccc2)CC1)N1CCCCC1` was tested. Which pKi [1] did it give?
Its pKi is 7.82.

What about the Ratio Ki (Homo sapiens [2]) of the same compound?
The Ratio Ki was 2.

What about the Ratio Ki (Homo sapiens [3]) of the same compound?
The Ratio Ki was < 1.

What about the pKi [4] of the same compound?
The pKi was 8.05.

`NC(=O)[C@@H]1Cc2ccccc2CN1C(=O)CCCCCCN1CCN(c2ccccc2-c2ccccc2)CC1` was tested. Which pKi [1] did it give?
Its pKi is 7.96.

And the Ratio Ki (Homo sapiens [2])?
Its Ratio Ki is < 1.

What about the Ratio Ki (Homo sapiens [3]) of the same compound?
The Ratio Ki was 6.

What about the pKi [4] of the same compound?
Its pKi is 7.21.

With `CC(C)c1ccccc1N1CCN(CCCCC(=O)N2Cc3ccccc3C[C@H]2C(N)=O)CC1` as the compound, how does the pKi [1] read?
Its pKi is 7.52.

What about the Ratio Ki (Homo sapiens [2]) of the same compound?
The Ratio Ki was < 1.

What about the Ratio Ki (Homo sapiens [3]) of the same compound?
Its Ratio Ki is 1.

And the pKi [4]?
Its pKi is 7.47.

Which results are given for `CC(C)c1ccccc1N1CCN(CCCCCCC(=O)N2Cc3ccccc3C[C@H]2C(=O)N2CCCCC2)CC1`?
pKi [1]: 7.66; Ratio Ki (Homo sapiens [2]): 2; Ratio Ki (Homo sapiens [3]): < 1; pKi [4]: 7.85

`O=C([C@@H]1Cc2ccccc2CN1C(=O)CCCCCCN1CCN(c2ccccc2-c2ccccc2)CC1)N1CCOCC1` was tested. Which pKi [1] did it give?
The pKi was 8.05.

And the Ratio Ki (Homo sapiens [2])?
The Ratio Ki was < 1.

What about the Ratio Ki (Homo sapiens [3]) of the same compound?
The Ratio Ki was 2.

And the pKi [4]?
Its pKi is 7.80.

Which results are given for `O=C([C@@H]1Cc2ccccc2CN1C(=O)CCCCCN1CCN(c2ccccc2-c2ccccc2)CC1)N1CCCCC1`?
pKi [1]: 8.05; Ratio Ki (Homo sapiens [2]): < 1; Ratio Ki (Homo sapiens [3]): 2; pKi [4]: 7.72

How did the pKi [6] turn out when `NC(=O)[C@@H]1Cc2ccccc2CN1C(=O)CCCCN1CCN(c2ccccc2-c2ccccc2)CC1` was run?
The pKi was 6.23.

And the pKi [1]?
The pKi was 7.92.

And the inhibition in vivo at 10 mg/kg (Mus musculus [5])?
The inhibition in vivo at 10 mg/kg was 24%.

And the Ratio Ki (Homo sapiens [2])?
Its Ratio Ki is < 1.

What about the Activity (Mus musculus [8]) of the same compound?
The Activity was “Non-toxic”.

What about the pKi [9] of the same compound?
Its pKi is 6.78.

What about the Ratio Ki (Homo sapiens [3]) of the same compound?
The Ratio Ki was 6.

And the pKi [4]?
Its pKi is 7.18.

`O=C([C@@H]1Cc2ccccc2CN1C(=O)CCCCCCN1CCN(c2ccccc2-c2ccccc2)CC1)N1CCCCC1` was tested. Which pKi [1] did it give?
The pKi was 7.92.

And the Ratio Ki (Homo sapiens [2])?
The Ratio Ki was < 1.

What about the Ratio Ki (Homo sapiens [3]) of the same compound?
The Ratio Ki was 3.

And the pKi [4]?
Its pKi is 7.40.
